Rows were chosen to be rich in hits. Some 3.1% of all compounds tested hit in one or more screens of this group.
IMP-1 inh: inhibitors of Pseudomonas aeruginosa IMP-1 metallo-beta-lactamase; purified IMP-1, nitrocefin hydrolysis, epi-absorbance fluorescence; inhibition, % at 5.6 µM; actives 0.45% (n = 290,000); AID 1556;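 active = inhibition above the mean plus 3 SD of all compounds in the same screening run, cut at about 4.5% in these data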;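 also: 0% = IMP-1 with DMSO and 100% = DMSO wells lacking enzyme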
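System: purified IMP-1; amount: IMP-1 0.2 nM before substrate addition; compound: single dose, 5.6 µM; times: 25 °C, 15 min preincubation, 25 min reaction; signal: Epi-absorbance via hydrolysed-nitrocefin quenching of white-plate fluorescence, 480/530 nm, EDTA stop; benchmarks: DMSO with and without IMP-1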
PHOSPHO1 inh: PHOSPHO1 (human) inhibition; recombinant PHOSPHO1, absorbance phosphatase assay; inhibition, % at 13.3 µM; Q8TCT1; actives 1.1% (n = 290,000); AID 1565; in the data active = inhibition above about 60%
Target sequence (Q8TCT1 whole entry, looked up): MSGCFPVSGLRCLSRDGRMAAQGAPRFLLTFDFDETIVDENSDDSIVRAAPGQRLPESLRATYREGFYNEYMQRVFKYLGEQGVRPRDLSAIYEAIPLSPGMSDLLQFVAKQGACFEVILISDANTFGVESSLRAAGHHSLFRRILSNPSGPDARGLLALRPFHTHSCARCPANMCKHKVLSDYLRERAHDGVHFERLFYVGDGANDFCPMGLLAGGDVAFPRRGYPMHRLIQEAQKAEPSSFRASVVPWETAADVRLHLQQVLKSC
UBC9 SUMO inh: blocks human SUMOylation mediated by UBC9. P63279. HTRF SUMOylation assay, SAE1/SAE2 + UBC9, in vitro. inhibition, % at 35 µM. actives 0.36% (n = 290,000); in the data active = inhibition above about 50%, passing the limit was not always enough
Target sequence (P63279 whole entry, looked up): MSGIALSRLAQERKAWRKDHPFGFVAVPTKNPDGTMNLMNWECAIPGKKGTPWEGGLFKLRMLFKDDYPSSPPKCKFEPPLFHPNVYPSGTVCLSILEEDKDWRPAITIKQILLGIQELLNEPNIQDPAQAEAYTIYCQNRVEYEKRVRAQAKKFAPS
core dimer inh: HCV core protein dimerization inhibition | inhibition, % at 5 µM | TR-FRET GST/Flag-core106 dimerization, 1536-well | actives 0.33% (n = 300,000);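 active = inhibition above the mean of all tested compounds plus 3 SD, set per screening campaign, cut at about 45% in these data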
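Assay system: tagged HCV core106 pair (GST and Flag); medium: KF-containing HEPES buffer, pH 7.45, DTT, CHAPS, BSA; also added: Eu donor and XL665 acceptor anti-tag antibodies; dosing: 5 µM single dose; timing: compound-protein-antibody incubation 4 h at 22.5 °C; signal: TR-FRET 671 and 617 nm emission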
HCV NS3 hel inh: inhibitors of Hepatitis C virus NS3 helicase. NS3 helicase DNA unwinding, Cy5 molecular beacon fluorescence. AID 1800. inhibition, % at 10.9 µM. actives 0.56% (n = 290,000);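 active = inhibition above the mean of all tested compounds plus 3 SD, set per campaign, cut at about 35% in these data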;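 also: 0% = DMSO wells and 100% = thioflavine S control wells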
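Test system: hepatitis C virus NS3 helicase domain fragment enzyme. Also added: annealed dual-labelled DNA beacon duplex, ATP-started. Timing: 60 min unwinding reaction at 25 °C after ATP addition. Technique: Cy5 fluorescence. Measure: % inhibition of unwinding.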
VIM-2 inh: blocks Pseudomonas aeruginosa VIM-2 metallo-beta-lactamase | actives 0.89% (n = 290,000) | inhibition, % at 5.6 µM | purified VIM-2, nitrocefin hydrolysis, epi-absorbance fluorescence;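 active = inhibition above the mean of all tested compounds plus 3 SD, cutoff set per screening run, cut at about 7.5% in these data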;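 also: red hydrolysis product quenches plate fluorescence so inhibitors raise well fluorescence; 0% = enzyme with DMSO and 100% = DMSO without enzyme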
NS3 helicase cf: HCV NS3 helicase inhibition, confirmation assay. shares compounds with HCV NS3 hel inh. AID 1943. NS3 helicase DNA unwinding, Cy5 molecular beacon fluorescence. inhibition, % at 10.9 µM. actives 31% (n = 1,600);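 active = inhibition above the mean of all tested compounds plus 3 SD, cutoff set per campaign, cut at about 36% in these data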
FID counter trip: displaces DNA intercalator in HCV helicase counter-screen; shares compounds with HCV NS3 hel inh; DNA fluorescent intercalator displacement, fluorescence; inhibition, % at 7.9 µM; actives 4% (n = 1,600); AID 1945; in the data active = inhibition above about 37%;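 also: 0% = vehicle and 100% = reference compound; higher means more displacement of ethidium bromide from the DNA hairpin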
FID counter DR: DNA intercalator displacement in dose response. shares compounds with HCV NS3 hel inh. fluorescent intercalator displacement from DNA, fluorescence. IC50, µM. 120 tested, under 10 active. AID 2172; call rule not given here
Active calls of the source: *; i = inactive; nt = no result shown.

SMILES	IMP-1 inh	PHOSPHO1 inh	UBC9 SUMO inh	core dimer inh	HCV NS3 hel inh	VIM-2 inh	NS3 helicase cf	FID counter trip	others
COc1ccc(-c2cc(C(=O)Nc3ccc(O)cc3)c3ccccc3n2)cc1OC	-3	42	-14	-1	45*	-3	-4	-24
Cc1ccc(C(=O)c2c(C)oc3c2C(=O)C(=O)c2ccccc2-3)cc1	-1	-4	92*	11	36*	-1	-9	-7
Cc1ccccc1CN1CCc2c(OCC(=O)N3CCCc4ccccc43)cccc2C1=O	-1	-6	-6	11	75*	-3	-12	-44
O=C1CC(Nc2ccc(N3CCOCC3)cc2)C(=O)N1c1cccc(C(F)(F)F)c1 (stereo unspecified)	-11	40	-13	4	48*	-5	-8	-1
C/C(CC(=O)N1CCCC1)=N\NC(=O)c1cc2ccccc2cc1O	-5	24	-3	0	45*	-3	5	-5
O=C(CN1CCSCC1)N/N=C/c1cccc(Cl)c1	-3	-18	-5	-2	-5	-5	nt	nt
Cc1ccc(OCCn2cnc3c2c(=O)n(C)c(=O)n3C)cc1	-3	23	-2	0	12	-3	nt	nt
CCn1c(SCC(=O)c2ccc3c(c2)OCCO3)nnc1-c1ccco1	0	4	14	-7	48*	2	-7	-21
Clc1ccc(-c2cn3c(n2)SCC3)cc1	0	-5	5	-1	12	0	nt	nt
CCOC(=O)C(=CNc1ccc(C(F)(F)F)cc1)C(=O)OCC	-3	20	6	-6	-7	-2	nt	nt
Cc1ccc(-n2ncc(C#N)c2/N=C/N2CCCCCC2)cc1	-2	-12	-4	8	101*	-3	1	-38
COc1ccc(NC(=O)Cc2coc3cc(C)ccc23)cn1	-4	-24	5	3	3	-2	nt	nt
COc1ccccc1C(=O)NC(C)c1ccc(-n2ccnc2)cc1 (stereo unspecified)	-6	32	2	-24	9	1	nt	nt
Cn1c(C(=O)NCc2cccs2)cc2c(=O)n(C)c3ccccc3c21	-4	-5	-4	-1	-2	-1	nt	nt
O=c1[nH]c(CSc2nc(-c3ccc(F)cc3)cs2)nc2ccccc12	-1	-15	-12	-5	-5	-1	nt	nt
CC1(c2ccc([N+](=O)[O-])cc2)NC(=O)N(CC(=O)Nc2cccnc2Cl)C1=O (stereo unspecified)	nt	nt	nt	-1	nt	nt	nt	nt
COc1cc(/C=N/NC(=O)[C@H](Cc2c[nH]c3ccccc23)NC(=O)OCC(C)C)cc([N+](=O)[O-])c1O	-2	-9	14	-14	50*	-4	59*	-14
Cc1cc(C(=O)N/N=C/c2ccc(O)c(O)c2O)c(C)n1-c1ccccc1	-4	32	34	nt	46*	-1	-14	5
CCCCNC(=S)NNC(=O)c1csc(C)c1CC	-1	1	14	-5	-5	-4	nt	nt
O=S(=O)(Nc1ncnc2sc3c(c12)CCC3)c1ccc2ccccc2c1	-1	16	24	17	1	-3	nt	nt
CCOc1ncccc1C(=O)NCCc1ccc(Cl)cc1	-1	2	10	8	-4	-2	nt	nt
CCC(C)(C)n1nnnc1C(c1cc2cc(OC)ccc2[nH]c1=O)N1CCc2ccccc21 (stereo unspecified)	-1	7	-2	14	3	-4	nt	nt
COc1cc(C2C(C(=O)c3ccc(C)o3)=C(O)C(=O)N2c2cc(C)on2)ccc1OCc1ccccc1 (stereo unspecified)	-3	31	-16	13	84*	-3	188*	-26	FID counter DR=>79
Cc1ccc(S(=O)(=O)N(CCCO)CC(O)CON=C2c3ccccc3-c3ccccc32)cc1 (stereo unspecified)	-3	-6	-13	-6	-15	0	nt	nt
COc1ccc(CCNC(=O)CCC(=O)NC2CCCC(C)C2C)cc1OC (stereo unspecified)	-6	nt	21	-8	-9	-4	nt	nt
SMILES	IMP-1 inh	PHOSPHO1 inh	UBC9 SUMO inh	core dimer inh	HCV NS3 hel inh	VIM-2 inh	NS3 helicase cf	FID counter trip	others
COc1ccccc1NC(=O)c1cc2cc(Br)ccc2cc1O	-2	18	41	23	13	-2	87*	30	FID counter DR=i
CC(C)CCn1nnnc1CN1CCN(C(=O)c2ccco2)CC1	-1	26	-2	-7	-1	-1	nt	nt
CCOc1ccccc1NC(=O)C(=O)CC(=O)c1ccc(OC)cc1	-2	44	-2	-38	37*	1	-33	-1
Cc1cc(C(=O)Nc2cccc(C)c2C)c2ccccc2n1	-1	-156	0	4	1	0	nt	nt
O=C(O)c1c(C(=O)N2N=C3/C(=C/c4ccccc4)CCCC3C2c2ccccc2)cccc1[N+](=O)[O-] (stereo unspecified)	2	42	16	20	49*	3	69*	-6
CC1=CC(C)(C)Nc2ccc(OC(=O)CN3C(=O)c4cccc5cccc(c45)C3=O)cc21	2	11	11	7	39*	1	-14	1
Cc1ccc2c(nc3s/c(=C\c4ccc(-c5ccccc5C(=O)O)o4)c(=O)n32)c1C	2	23	29	12	44*	1	65*	50*
COc1ccc(-c2cc(C(=O)Nc3ccc(S(=O)(=O)Nc4onc(C)c4C)cc3)c3ccccc3n2)cc1	-2	16	32	15	-13	-1	nt	nt
Nn1c(Cc2cccc3ccccc23)nnc1SCc1c(Cl)cccc1Cl	-2	-33	-1	6	61*	-1	-9	-27
CCCCCCCc1nn2c(=O)cc(O)nc2s1	-3	3	5	-7	36*	-3	-19	8
